Test results as given in ChEMBL document CHEMBL3862017, “Synthesis and evaluation of the structural elements in alkylated tetrahydroisoquinolines for binding to CNS receptors” (Bioorg Med Chem, 2016).
Each block holds one compound with its values, some of them ahead of it.

How the values were obtained:
D(4) dopamine receptor = biological target: T1, D(4) dopamine receptor (Rattus norvegicus, UniProt P30729)
T1 sequence (P30729 whole entry): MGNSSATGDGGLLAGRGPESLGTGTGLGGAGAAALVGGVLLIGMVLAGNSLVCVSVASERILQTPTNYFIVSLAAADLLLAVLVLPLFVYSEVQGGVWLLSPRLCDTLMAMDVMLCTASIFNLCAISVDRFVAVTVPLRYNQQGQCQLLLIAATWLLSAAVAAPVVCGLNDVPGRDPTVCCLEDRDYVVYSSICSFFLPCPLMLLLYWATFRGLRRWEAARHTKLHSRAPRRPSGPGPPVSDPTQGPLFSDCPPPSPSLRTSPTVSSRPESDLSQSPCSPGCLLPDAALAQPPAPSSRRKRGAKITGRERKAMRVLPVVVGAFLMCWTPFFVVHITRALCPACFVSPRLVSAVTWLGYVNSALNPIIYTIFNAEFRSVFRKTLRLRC

[1] = biological target: 5-hydroxytryptamine receptor 2A (Homo sapiens, UniProt P28223); assay: Displacement of [3H]-ketanserin from human 5-HT2A receptor by liquid scintillation counting method; settings: for inhibition: concentration not given here
5-hydroxytryptamine receptor 2A, sequence (P28223 whole entry): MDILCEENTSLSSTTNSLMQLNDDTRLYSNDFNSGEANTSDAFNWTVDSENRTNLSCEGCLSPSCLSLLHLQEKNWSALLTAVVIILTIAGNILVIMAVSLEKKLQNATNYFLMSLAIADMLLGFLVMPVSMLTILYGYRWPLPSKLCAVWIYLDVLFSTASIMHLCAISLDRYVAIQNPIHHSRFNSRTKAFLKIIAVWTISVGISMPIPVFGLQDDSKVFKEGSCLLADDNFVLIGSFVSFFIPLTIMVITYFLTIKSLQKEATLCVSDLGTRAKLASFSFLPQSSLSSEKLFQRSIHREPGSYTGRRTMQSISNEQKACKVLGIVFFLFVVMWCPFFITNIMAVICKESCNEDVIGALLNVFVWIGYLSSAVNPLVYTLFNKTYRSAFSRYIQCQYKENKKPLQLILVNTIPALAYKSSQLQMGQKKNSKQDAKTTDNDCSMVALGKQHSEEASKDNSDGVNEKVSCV
How it was run: (§1)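 Binding assays run by the NIMH Psychoactive Drug Screening Program (PDSP) using its previously reported methods and radioligands. Affinity is given as Ki.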

Histamine H1 receptor = Histamine H1 receptor (Homo sapiens, UniProt P35367); assay: Displacement of [3H]-pyrilamine from human histamine H1 receptor by liquid scintillation counting method
Histamine H1 receptor, sequence (P35367 whole entry): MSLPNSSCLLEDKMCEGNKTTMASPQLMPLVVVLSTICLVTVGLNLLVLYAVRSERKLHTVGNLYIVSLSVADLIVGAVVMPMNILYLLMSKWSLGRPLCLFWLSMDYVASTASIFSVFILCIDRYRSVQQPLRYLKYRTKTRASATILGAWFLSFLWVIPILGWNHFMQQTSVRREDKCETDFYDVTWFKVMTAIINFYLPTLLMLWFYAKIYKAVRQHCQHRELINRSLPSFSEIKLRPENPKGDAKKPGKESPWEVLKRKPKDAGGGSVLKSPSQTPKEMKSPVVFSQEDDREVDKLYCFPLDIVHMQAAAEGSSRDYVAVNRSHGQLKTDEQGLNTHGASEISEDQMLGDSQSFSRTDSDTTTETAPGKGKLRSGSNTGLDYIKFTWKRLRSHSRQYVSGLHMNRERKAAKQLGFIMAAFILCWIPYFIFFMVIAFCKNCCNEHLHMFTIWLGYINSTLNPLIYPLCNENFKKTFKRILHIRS
How it was run: as §1

[2] = biological target: 5-hydroxytryptamine receptor 7 (Homo sapiens) (UniProt P34969); assay: Displacement of [3H]-LSD from human 5-HT7 receptor by liquid scintillation counting method; settings: concentration not given here
5-hydroxytryptamine receptor 7 (Homo sapiens), sequence (P34969 whole entry): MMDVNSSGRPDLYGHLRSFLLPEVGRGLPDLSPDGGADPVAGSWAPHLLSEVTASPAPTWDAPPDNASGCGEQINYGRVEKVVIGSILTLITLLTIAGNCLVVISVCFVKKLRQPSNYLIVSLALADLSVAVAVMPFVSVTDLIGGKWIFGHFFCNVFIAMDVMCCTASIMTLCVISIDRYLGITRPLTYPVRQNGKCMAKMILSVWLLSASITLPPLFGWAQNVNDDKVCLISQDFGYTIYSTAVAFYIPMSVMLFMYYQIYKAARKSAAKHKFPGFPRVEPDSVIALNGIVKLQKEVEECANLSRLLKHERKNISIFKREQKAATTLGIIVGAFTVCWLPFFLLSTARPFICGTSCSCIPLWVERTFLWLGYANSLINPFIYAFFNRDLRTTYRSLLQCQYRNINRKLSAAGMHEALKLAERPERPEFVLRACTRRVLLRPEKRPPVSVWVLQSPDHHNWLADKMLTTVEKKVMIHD
How it was run: as §1

[3] = biological target: D(3) dopamine receptor (Homo sapiens) (UniProt P35462); assay: Displacement of [3H]-N-methylspiperone from human dopamine D3 receptor by liquid scintillation counting method; settings: concentration not given here
D(3) dopamine receptor (Homo sapiens), sequence (P35462 whole entry): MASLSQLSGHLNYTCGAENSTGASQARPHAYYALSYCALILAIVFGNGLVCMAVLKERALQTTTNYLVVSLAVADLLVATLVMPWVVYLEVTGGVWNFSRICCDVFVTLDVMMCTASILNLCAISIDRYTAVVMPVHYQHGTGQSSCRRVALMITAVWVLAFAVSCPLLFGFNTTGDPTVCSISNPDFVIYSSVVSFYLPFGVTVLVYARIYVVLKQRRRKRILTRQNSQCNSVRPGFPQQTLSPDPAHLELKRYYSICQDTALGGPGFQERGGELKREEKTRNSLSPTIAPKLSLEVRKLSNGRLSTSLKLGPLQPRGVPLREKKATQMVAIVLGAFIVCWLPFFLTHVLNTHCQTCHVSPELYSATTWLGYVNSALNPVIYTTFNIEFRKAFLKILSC
How it was run: as §1

[4] = biological target: T2, 5-hydroxytryptamine receptor 1A (Homo sapiens) (UniProt P08908); assay: Displacement of [3H]-8-OH-DPAT from human 5-HT1A receptor by liquid scintillation counting method; settings: concentration not given here
T2 sequence (whole entry): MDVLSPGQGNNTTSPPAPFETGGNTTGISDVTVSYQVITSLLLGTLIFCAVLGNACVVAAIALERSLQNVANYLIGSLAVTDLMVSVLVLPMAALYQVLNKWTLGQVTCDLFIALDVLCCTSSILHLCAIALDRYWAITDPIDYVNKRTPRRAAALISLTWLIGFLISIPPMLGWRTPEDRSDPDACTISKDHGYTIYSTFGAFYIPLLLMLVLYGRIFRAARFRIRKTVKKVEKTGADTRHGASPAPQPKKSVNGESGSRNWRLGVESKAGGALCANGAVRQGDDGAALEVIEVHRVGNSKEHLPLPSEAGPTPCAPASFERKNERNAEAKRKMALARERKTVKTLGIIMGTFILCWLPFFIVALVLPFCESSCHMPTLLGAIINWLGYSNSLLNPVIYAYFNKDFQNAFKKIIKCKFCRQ
How it was run: as §1

[5] = biological target: 5-hydroxytryptamine receptor 2B (Homo sapiens, UniProt P41595); assay: Displacement of [3H]-LSD from human 5-HT2B receptor by liquid scintillation counting method
5-hydroxytryptamine receptor 2B, sequence (P41595 whole entry): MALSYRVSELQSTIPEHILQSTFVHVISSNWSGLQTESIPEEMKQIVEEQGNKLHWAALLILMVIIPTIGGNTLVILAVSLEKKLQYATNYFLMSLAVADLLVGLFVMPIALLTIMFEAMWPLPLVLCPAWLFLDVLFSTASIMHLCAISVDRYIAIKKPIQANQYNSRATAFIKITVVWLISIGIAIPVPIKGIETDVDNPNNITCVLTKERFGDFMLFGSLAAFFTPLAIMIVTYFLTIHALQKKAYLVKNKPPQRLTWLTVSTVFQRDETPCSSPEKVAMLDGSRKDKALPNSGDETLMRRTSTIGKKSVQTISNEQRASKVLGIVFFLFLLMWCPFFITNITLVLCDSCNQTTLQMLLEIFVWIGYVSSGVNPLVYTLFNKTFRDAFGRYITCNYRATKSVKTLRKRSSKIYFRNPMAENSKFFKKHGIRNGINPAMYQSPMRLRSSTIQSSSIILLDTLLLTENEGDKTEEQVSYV
How it was run: as §1

[6] = biological target: D(2) dopamine receptor (Homo sapiens) (UniProt P14416); assay: Displacement of [3H]-N-methylspiperone from human dopamine D2 receptor by liquid scintillation counting method; set-up: concentration or dose not given beside the values; settings: concentration not given here
D(2) dopamine receptor (Homo sapiens), sequence (P14416 whole entry): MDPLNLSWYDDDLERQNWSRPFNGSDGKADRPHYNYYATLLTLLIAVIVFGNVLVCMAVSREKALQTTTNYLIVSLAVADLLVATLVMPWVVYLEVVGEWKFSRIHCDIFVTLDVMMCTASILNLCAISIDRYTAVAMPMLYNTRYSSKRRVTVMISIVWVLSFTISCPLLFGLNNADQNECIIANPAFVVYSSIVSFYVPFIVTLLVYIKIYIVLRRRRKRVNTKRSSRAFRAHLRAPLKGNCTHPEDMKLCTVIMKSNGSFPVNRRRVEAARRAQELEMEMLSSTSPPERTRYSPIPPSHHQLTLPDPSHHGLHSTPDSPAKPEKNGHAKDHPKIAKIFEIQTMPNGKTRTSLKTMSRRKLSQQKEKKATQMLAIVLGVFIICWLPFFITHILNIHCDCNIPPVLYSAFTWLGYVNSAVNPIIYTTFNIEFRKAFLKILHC
How it was run: as §1

[7] = biological target: T3, 5-hydroxytryptamine receptor 2C (Homo sapiens, UniProt P28335); assay: Displacement of [3H]-mesulergine from human 5-HT2C receptor by liquid scintillation counting method; settings: for inhibition (INH): human
T3 sequence (P28335 whole entry): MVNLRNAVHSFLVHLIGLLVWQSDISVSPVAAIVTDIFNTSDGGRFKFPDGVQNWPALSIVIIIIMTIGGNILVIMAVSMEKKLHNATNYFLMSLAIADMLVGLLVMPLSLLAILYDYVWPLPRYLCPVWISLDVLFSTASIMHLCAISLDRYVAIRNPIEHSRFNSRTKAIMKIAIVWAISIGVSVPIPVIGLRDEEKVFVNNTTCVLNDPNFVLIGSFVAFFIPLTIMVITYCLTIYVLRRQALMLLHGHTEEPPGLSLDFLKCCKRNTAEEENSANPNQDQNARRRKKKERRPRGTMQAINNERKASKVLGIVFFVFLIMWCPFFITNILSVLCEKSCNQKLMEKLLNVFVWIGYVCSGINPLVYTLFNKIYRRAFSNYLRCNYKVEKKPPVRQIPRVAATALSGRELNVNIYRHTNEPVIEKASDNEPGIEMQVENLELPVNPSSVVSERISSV
How it was run: as §1

Ki (D(4) dopamine receptor): 0.442 µM
Structure (SMILES): O=C(CCCN1CCCc2ccccc2C1)c1ccc(Cl)cc1

Ki (D(4) dopamine receptor): 0.14 µM
Structure (SMILES): C1=C(CCN2CCc3ccccc3C2)CCc2ccccc21

inhibition [1]: < 50%
inhibition (INH) (Histamine H1 receptor): < 50%
inhibition [2]: < 50%
inhibition (INH) [7]: < 50%
inhibition [4]: < 50%
inhibition (INH) [5]: < 50%
inhibition [6]: < 50%
Structure (SMILES): CC1(C)CC(=O)N(CCCCN2CCc3ccccc3C2)C(=O)C1.Cl

Ki (D(4) dopamine receptor): 1.1 µM
Structure (SMILES): O=C1c2ccccc2CC1CCN1CCc2ccccc2C1 (centres undefined)

Ki [1]: > 10 µM
Ki [7]: > 10 µM
Ki (D(4) dopamine receptor): 0.127 µM
inhibition (INH) [5]: < 50%
Structure (SMILES): Cl.Cl.c1ccc2c(c1)CCN(CCCc1nc3ccccc3[nH]1)C2

Ki (D(4) dopamine receptor): 0.05 µM
Structure (SMILES): O=C1c2ccc(Cl)cc2CC1CCN1CCc2ccccc2C1 (centres undefined)

inhibition (INH) (Histamine H1 receptor): < 50%
inhibition (INH) [7]: < 50%
Ki (D(4) dopamine receptor): 0.194 µM
inhibition [6]: < 50%
Structure (SMILES): C1=C(CCN2CCc3ccccc3C2)Cc2ccccc21

inhibition (INH) (Histamine H1 receptor): < 50%
Ki (D(4) dopamine receptor): 3.34 µM
Structure (SMILES): O=C1Cc2cc(C(=O)CCCN3CCc4ccccc4C3)ccc2N1

Ki (D(4) dopamine receptor): 0.041 µM
inhibition [6]: < 50%
Structure (SMILES): c1ccc2c(c1)CCN(CCCc1nc3ccccc3s1)C2

inhibition (INH) [7]: < 50%
Ki (D(4) dopamine receptor): 0.251 µM
Structure (SMILES): O=C1c2ccc(F)cc2CC1CCN1CCc2ccccc2C1 (centres undefined)

More lines, now with the values behind:

Structure (SMILES): O=C(CCCN1CCc2ccccc2CC1)c1ccc(Cl)cc1
Ki (D(4) dopamine receptor): 0.082 µM

Structure (SMILES): O=C(CCCN1CCCc2ccccc21)c1ccc(Cl)cc1
inhibition [1]: < 50%
inhibition (INH) (Histamine H1 receptor): < 50%
inhibition [2]: < 50%
inhibition [3]: < 50%
inhibition [4]: < 50%
inhibition (INH) [5]: < 50%
inhibition [6]: < 50%

Structure (SMILES): Clc1ccc2sc(CCCCN3CCC4CCCCC4C3)nc2c1 (centres undefined)
Ki (D(4) dopamine receptor): 0.037 µM

Structure (SMILES): Clc1cccc2c1CN(CCCCc1nc3ccccc3s1)CC2
Ki (D(4) dopamine receptor): 0.129 µM

Structure (SMILES): Cl.Clc1ccc(C(=CCCN2CCc3ccccc3C2)c2ccc(Cl)cc2)cc1
inhibition [1]: < 50%
inhibition [4]: < 50%
inhibition (INH) [5]: < 50%
inhibition [6]: < 50%

Structure (SMILES): Cl.O=C(CCCN1CCCCc2ccccc21)c1ccc(Cl)cc1
inhibition [1]: < 50%
inhibition (INH) (Histamine H1 receptor): < 50%
inhibition [2]: < 50%
inhibition (INH) [7]: < 50%
inhibition [3]: < 50%
inhibition [4]: < 50%
inhibition (INH) [5]: < 50%
inhibition [6]: < 50%

Structure (SMILES): COc1cc2c(cc1OC)CN(CCCCc1nc3cc(Cl)ccc3s1)CC2
Ki (D(4) dopamine receptor): 0.272 µM

Structure (SMILES): CC1(C)CC(=O)N(CCCCN2Cc3ccccc3C2)C(=O)C1
Ki (D(4) dopamine receptor): > 10 µM
